Measurements taken from ChEMBL document CHEMBL1154743, “A novel potent nicotinamide phosphoribosyltransferase inhibitor synthesized via click chemistry” (J Med Chem, 2010).
Activity calls are given as the source filed them. The calls are words filed in the database; no cut-off is given here.

Columns and labels:
ACHN = assay: Growth inhibition of human ACHN cells by sulforhodamine B assay; type: functional
IGROV-1 = assay: Growth inhibition of human IGROV1 cells by sulforhodamine B assay; type: functional
SF-268 = assay: Growth inhibition of human SF268 cells by sulforhodamine B assay; type: functional
LOX IMVI = assay: Growth inhibition of human LOXIMVI cells by sulforhodamine B assay; type: functional
T47D = assay: Growth inhibition of human T47D cells by sulforhodamine B assay; type: functional
OVCAR-4 = assay: Growth inhibition of human OVCAR4 cells by sulforhodamine B assay; type: functional
MDA-MB-435 = assay: Growth inhibition of human MDA-MB-435 cells by sulforhodamine B assay; type: functional
HCT-116 = assay: Growth inhibition of human HCT116 cells by sulforhodamine B assay; type: functional
PC-3 = assay: Growth inhibition of human PC3 cells by sulforhodamine B assay; type: functional
[1] = Growth inhibition of human […] cells by sulforhodamine B assay; type: functional
A549 = assay: Growth inhibition of human A549 cells by sulforhodamine B assay; type: functional
SNB-19 = assay: Growth inhibition of human SNB19 cells by sulforhodamine B assay; type: functional
SH-SY5Y [2] = assay: Induction of autophagy in human SH-SY5Y cells assessed as LC3/phosphotidylethanolamine coupling after 40 hrs by Western blot analysis; type: functional, cell-based
Method in brief: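 Western blot of LC3-I and LC3-II, with tubulin as reference, in untreated and treated cells exposed to 10 nM compound. Six independent experiments were run, using two LC3 antibodies from different sources.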

OVCAR-3 = assay: Growth inhibition of human OVCAR-3 cells by sulforhodamine B assay; type: functional
HCC 2998 = assay: Growth inhibition of human HCC2998 cells by sulforhodamine B assay; type: functional
[3] = Growth inhibition of human Hs 578T cells by sulforhodamine B assay; type: functional
SK-MEL-5 = assay: Growth inhibition of human SK-MEL-5 cells by sulforhodamine B assay; type: functional; settings: read-out: LC50 (the source's name)
DU-145 = assay: Growth inhibition of human DU145 cells by sulforhodamine B assay; type: functional
TK-10 = assay: Growth inhibition of human TK10 cells by sulforhodamine B assay; type: functional
MCF7 = assay: Growth inhibition of human MCF7 cells by sulforhodamine B assay; type: functional
COLO 205 = assay: Growth inhibition of human COLO205 cells by sulforhodamine B assay; type: functional
M14 = assay: Growth inhibition of human M14 cells by sulforhodamine B assay; type: functional
NCI-H226 = assay: Growth inhibition of human NCI-H226 cells by sulforhodamine B assay; type: functional
A498 = assay: Growth inhibition of human A498 cells by sulforhodamine B assay; type: functional
SH-SY5Y [4] = assay: Cytotoxicity against human SH-SY5Y cells assessed as cell viability after 48 hrs by MTT assay relative to control; type: functional
Method in brief: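 SH-SY5Y cells incubated with compound for 48 h and viability measured by MTT. Values are mean ± SEM of 8-12 determinations.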

Malme-3M = assay: Growth inhibition of human MALME-3M cells by sulforhodamine B assay; type: functional
[5] = read-out: LC50 (the source's name)

**Q.** Which GI50 (ACHN) does the source give for `O=C(CCCCCCCn1cc(-c2cccnc2)nn1)Nc1ccccc1-c1ccccc1` here?
**A.** 18.7 µM

**Q.** And the TGI (ACHN)?
**A.** > 100 µM

**Q.** And the CC50 (ACHN; [5])?
**A.** > 100 µM

**Q.** And the GI50 (IGROV-1)?
**A.** 0.272 µM

**Q.** What about the TGI (IGROV-1) of the same molecule?
**A.** > 100 µM

**Q.** And the CC50 (IGROV-1; [5])?
**A.** > 100 µM

**Q.** What about the GI50 (SF-268) of the same molecule?
**A.** 24.7 µM

**Q.** What about the TGI (SF-268) of the same molecule?
**A.** > 100 µM

**Q.** And the CC50 (SF-268; [5])?
**A.** > 100 µM

**Q.** And the GI50 (LOX IMVI)?
**A.** 10.1 µM

**Q.** And the TGI (LOX IMVI)?
**A.** > 100 µM

**Q.** And the CC50 (LOX IMVI; [5])?
**A.** > 100 µM

**Q.** What about the GI50 (T47D) of the same molecule?
**A.** 1.23 µM

**Q.** And the TGI (T47D)?
**A.** 16 µM

**Q.** What about the CC50 (T47D; [5]) of the same molecule?
**A.** > 100 µM

**Q.** What about the GI50 (OVCAR-4) of the same molecule?
**A.** 31.6 µM

**Q.** What about the TGI (OVCAR-4) of the same molecule?
**A.** > 100 µM

**Q.** What about the CC50 (OVCAR-4; [5]) of the same molecule?
**A.** > 100 µM

**Q.** And the GI50 (MDA-MB-435)?
**A.** 0.399 µM

**Q.** What about the TGI (MDA-MB-435) of the same molecule?
**A.** 13.3 µM

**Q.** And the CC50 (MDA-MB-435; [5])?
**A.** > 100 µM

**Q.** What about the GI50 (HCT-116) of the same molecule?
**A.** 0.0403 µM

**Q.** And the TGI (HCT-116)?
**A.** > 100 µM

**Q.** What about the CC50 (HCT-116; [5]) of the same molecule?
**A.** > 100 µM

**Q.** And the GI50 (PC-3)?
**A.** 0.467 µM

**Q.** What about the TGI (PC-3) of the same molecule?
**A.** 42.8 µM

**Q.** And the CC50 (PC-3; [5])?
**A.** > 100 µM

**Q.** And the GI50 [1]?
**A.** 0.913 µM

**Q.** What about the TGI [1] of the same molecule?
**A.** 60.6 µM

**Q.** What about the CC50 [1, 5] of the same molecule?
**A.** > 100 µM

**Q.** And the GI50 (A549)?
**A.** 2.1 µM

**Q.** What about the TGI (A549) of the same molecule?
**A.** > 100 µM

**Q.** And the CC50 (A549; [5])?
**A.** > 100 µM

**Q.** And the GI50 (SNB-19)?
**A.** 0.45 µM

**Q.** What about the TGI (SNB-19) of the same molecule?
**A.** > 100 µM

**Q.** And the CC50 (SNB-19; [5])?
**A.** > 100 µM

**Q.** What about the Activity (SH-SY5Y [2]) of the same molecule?
**A.** Active

**Q.** What about the GI50 (OVCAR-3) of the same molecule?
**A.** 5.19 µM

**Q.** And the TGI (OVCAR-3)?
**A.** > 100 µM

**Q.** What about the CC50 (OVCAR-3; [5]) of the same molecule?
**A.** > 100 µM

**Q.** What about the GI50 (HCC 2998) of the same molecule?
**A.** 0.7 µM

**Q.** What about the TGI (HCC 2998) of the same molecule?
**A.** > 100 µM

**Q.** What about the CC50 (HCC 2998; [5]) of the same molecule?
**A.** > 100 µM

**Q.** What about the GI50 [3] of the same molecule?
**A.** 20.4 µM

**Q.** What about the TGI [3] of the same molecule?
**A.** > 100 µM

**Q.** And the CC50 [3, 5]?
**A.** > 100 µM

**Q.** What about the CC50 (SK-MEL-5) of the same molecule?
**A.** 42.4 µM

**Q.** And the GI50 (DU-145)?
**A.** 0.702 µM

**Q.** What about the TGI (DU-145) of the same molecule?
**A.** > 100 µM

**Q.** And the CC50 (DU-145; [5])?
**A.** > 100 µM

**Q.** What about the GI50 (TK-10) of the same molecule?
**A.** 18.2 µM

**Q.** What about the TGI (TK-10) of the same molecule?
**A.** > 100 µM

**Q.** And the CC50 (TK-10; [5])?
**A.** > 100 µM

**Q.** And the GI50 (MCF7)?
**A.** 3.42 µM

**Q.** And the TGI (MCF7)?
**A.** 50.1 µM

**Q.** What about the CC50 (MCF7; [5]) of the same molecule?
**A.** > 100 µM

**Q.** And the GI50 (COLO 205)?
**A.** 1.18 µM

**Q.** And the TGI (COLO 205)?
**A.** 36 µM

**Q.** What about the CC50 (COLO 205; [5]) of the same molecule?
**A.** > 100 µM

**Q.** And the GI50 (M14)?
**A.** 0.166 µM

**Q.** And the TGI (M14)?
**A.** 20.7 µM

**Q.** And the CC50 (M14; [5])?
**A.** > 100 µM

**Q.** And the GI50 (NCI-H226)?
**A.** 15.5 µM

**Q.** What about the TGI (NCI-H226) of the same molecule?
**A.** 51.7 µM

**Q.** What about the CC50 (NCI-H226; [5]) of the same molecule?
**A.** > 100 µM

**Q.** And the GI50 (A498)?
**A.** 15.9 µM

**Q.** What about the TGI (A498) of the same molecule?
**A.** > 100 µM

**Q.** What about the CC50 (A498; [5]) of the same molecule?
**A.** > 100 µM

**Q.** What about the Activity (SH-SY5Y [4]) of the same molecule?
**A.** 24%

**Q.** What about the GI50 (Malme-3M) of the same molecule?
**A.** 12.2 µM

**Q.** What about the TGI (Malme-3M) of the same molecule?
**A.** 62.8 µM

**Q.** And the CC50 (Malme-3M; [5])?
**A.** > 100 µM
